According to ChEMBL document CHEMBL3407348, “Antileishmanial activity of quinazoline derivatives: synthesis, docking screens, molecular dynamic simulations and electrochemical studies” (Eur J Med Chem, 2015):
In brackets after ≈: the same amount, converted by molar mass.

How the values were obtained:
[1] = tested on: Leishmania mexicana; assay: Antiparasitic activity against promastigote form of Leishmania mexicana MHOM/BZ/61/M379 after 24 hrs by haemocytometer; assay type: functional, organism-based
Method in brief: (§1)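 Promastigotes were grown in DMEM with L-glutamine and 4,500 mg/L glucose, without bicarbonate, plus 10% fetal calf serum. Serial compound dilutions (1:10 compound:medium) were mixed with an equal volume of 2 × 10⁶ parasites/mL at 26 °C. Parasites were counted by hemacytometer in triplicate. Growth inhibition was expressed as a percentage of the no-drug control, with 100 µM used for the initial screen.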

[2] = physchem; conditions: phosphate buffered saline, pH 7.4
[3] = molecular target: Bifunctional dihydrofolate reductase-thymidylate synthase (Leishmania major, UniProt P07382); assay: Binding affinity to Leishmania major DHFR
[4] = tested on: Leishmania mexicana; assay: Antiparasitic activity against promastigote form of Leishmania mexicana MHOM/BZ/61/M379 at 100 uM after 24 hrs by haemocytometer; assay type: functional; conditions: for inhibition at 100 µM: MHOM/BZ/61/M379, 72 h, in the assay text read “72 hrs” for “24 hrs”; method in brief: as §1
[5] = Retention time of the compound; assay type: physicochemical
Method in brief: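 Reverse-phase HPLC on an RP-amide column (150 × 4.6 mm, 5 µm) with guard column. Mobile phase was 10 mM phosphate buffer pH 3.3 and acetonitrile (60:40 v/v) at 1.00 mL/min and 30 °C, with an 8 min run. UV detection at 240 and 272 nm.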

[6] = molecular target: T1, Pteridine reductase 1 (Leishmania major, UniProt Q01782)
T1 sequence (Q01782 whole entry): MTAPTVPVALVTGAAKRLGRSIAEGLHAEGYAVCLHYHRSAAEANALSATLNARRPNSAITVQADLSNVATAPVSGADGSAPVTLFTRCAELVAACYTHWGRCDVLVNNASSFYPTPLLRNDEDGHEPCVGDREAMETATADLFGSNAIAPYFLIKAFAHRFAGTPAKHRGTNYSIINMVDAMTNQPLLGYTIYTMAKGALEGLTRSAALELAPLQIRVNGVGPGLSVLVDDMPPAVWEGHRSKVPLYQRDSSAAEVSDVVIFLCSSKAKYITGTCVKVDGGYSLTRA

[7] = tested on: Leishmania mexicana; assay: Antiparasitic activity against promastigote form of Leishmania mexicana MHOM/BZ/61/M379 after 72 hrs by haemocytometer; conditions: MHOM/BZ/61/M379, 72 h
[8] = tested on: Leishmania mexicana; conditions: MHOM/BZ/61/M379, 100 uM
[9] = tested on: Leishmania mexicana; conditions: MHOM/BZ/61/M379, 100 uM; remark: listed apart in the source
[10] = tested on: Leishmania mexicana; assay: Antiparasitic activity against Leishmania mexicana MHOM/BZ/61/M379 assessed as oxygen consumption at 5.74 mM during 1 hr by fluorescence assay (reference value: 100%); assay type: functional
Method in brief: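 Promastigotes (5 × 10⁶) were placed in microplate wells containing an oxygen-sensitive fluorophore with the test agent for 1 or 2 h. Oxygen consumption was read as fluorescence on a plate reader and expressed relative to untreated parasites (100%). Sodium cyanide served as the mitochondrial-damage control and dithionite as the oxygen-abolition control. Run in triplicate, with at least four independent experiments.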

[11] = in vitro; conditions: mouse, L929 cells

Chain of Bifunctional dihydrofolate reductase-thymidylate synthase (P07382 whole entry): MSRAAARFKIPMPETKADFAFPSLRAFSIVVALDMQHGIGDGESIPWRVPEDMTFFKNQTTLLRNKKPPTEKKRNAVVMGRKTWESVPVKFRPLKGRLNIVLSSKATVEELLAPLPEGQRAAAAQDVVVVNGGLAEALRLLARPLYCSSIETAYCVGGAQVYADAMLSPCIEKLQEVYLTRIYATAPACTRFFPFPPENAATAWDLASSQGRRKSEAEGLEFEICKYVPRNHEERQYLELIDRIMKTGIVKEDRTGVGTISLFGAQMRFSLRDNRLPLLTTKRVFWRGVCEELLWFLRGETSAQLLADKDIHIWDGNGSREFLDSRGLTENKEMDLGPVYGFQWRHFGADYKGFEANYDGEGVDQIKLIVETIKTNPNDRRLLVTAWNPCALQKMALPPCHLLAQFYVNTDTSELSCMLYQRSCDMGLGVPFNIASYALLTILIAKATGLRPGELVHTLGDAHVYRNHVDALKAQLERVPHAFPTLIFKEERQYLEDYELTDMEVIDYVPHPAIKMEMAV

Molecule | solubility [2] | Kd [3] | inhibition at 100 µM [4] | Retention_time [5] | Kd [6] | IC50 [7] | other results
MEGLUMINE ANTIMONATE [listing 1 of 2 here] |  |  |  |  |  |  | IC50 [1]: 183000 nM
Nc1nc(N)c2cc(NCc3ccc(O)cc3)ccc2n1 | 380 µg/mL (≈ 1350 µM) | 1020 nM | 0% | 3.081 min | 2400 nM |  | 
Nc1nc(N)c2cc(NCc3ccc([N+](=O)[O-])cc3)ccc2n1 |  | 241 nM | 20% | 3.841 min | 1430 nM | > 100000 nM | 
Nc1nc(N)c2cc(NCCn3c(C(F)(F)F)nc4cc(Cl)c(Cl)cc43)ccc2n1 | 510 µg/mL (≈ 1120 µM) | 752 nM | 0% | 3.188 min |  |  | 
Nc1nc(N)c2cc([N+](=O)[O-])ccc2n1 |  | 15800 nM |  |  | 261 nM |  | 
MEGLUMINE ANTIMONATE [listing 2 of 2 here] |  |  |  |  |  |  | inhibition [4]: 100%
COc1cc(Cc2cnc(N)nc2N)cc(OC)c1OC [TRIMETHOPRIM] |  |  | 30% |  |  | > 100000 nM | survival [8]: 70%; survival [9]: 100%
O=S([O-])S(=O)[O-].[Na+].[Na+] |  |  |  |  |  |  | Activity [10]: 175.9%
CCc1nc(N)nc(N)c1-c1ccc(Cl)cc1 [PYRIMETHAMINE] |  |  | 50% |  |  | 100000 nM | 
CC1CS(=O)(=O)CCN1/N=C/c1ccc([N+](=O)[O-])o1 (stereo unspecified) [NIFURTIMOX] |  |  |  |  |  |  | viability at 48 h, 100 µM [11]: 42%
Nc1ccc2nc(N)nc(N)c2c1 [QUINAZOLINE-2,4,6-TRIAMINE] | > 9000 µg/mL | 84000 nM | 0% |  | 58800 nM |  | 
COc1ccc(CNc2ccc3nc(N)nc(N)c3c2)cc1 | 250 µg/mL (≈ 846 µM) | 1580 nM | 100% | 3.081 min | 2850 nM | 14600 nM | 
